Laboratory results reported in publication PMC2847506 (Phytochemistry, 2010).

What was measured:
NF-κB p65 (RelA) subunit = NF-κB p65 (RelA) subunit (Homo sapiens, UniProt Q04206); experiment: Enzyme-based ELISA NF-κB; type: biochemical
[1] = tested on: HT-29 human colon cancer cell line; experiment: Cytotoxic activity against the HT-29 cell line; type: cell-based; conditions: for Cytotoxicity ED50: HT-29 cells
HT-29 human cancer cells = experiment: In vivo hollow fiber assay, HT-29; set-up: species or system human cells in host mice; conditions: HT29, ip administration, 0.5 to 10 mg per kg per day for four days
Procedure, shortened: (§1)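 Murine hollow fiber model following an NCI procedure, with human cancer cells (HT-29, LNCaP, MCF-7) held in fibers. Test compound given ip at 0.5 to 10 mg/kg per day for four days, in 5% EtOH plus 5% Tween 80 in physiologic saline. Paclitaxel positive control at 2.0 mg/kg per day for four days.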

[2] = Body weight of host mice in the hollow fiber assay; type: in vivo; conditions: highest two doses (10 and 5 mg/kg/day), ip, over the course of the study
Procedure, shortened: as §1

[3] = tested on: P-388 lymphocytic murine leukemia; conditions: ref Herz et al., 1981; cited from earlier work
[4] = tested on: LNCaP (hormone-dependent human prostate cancer); experiment: In vivo hollow fiber assay, LNCaP; set-up: species or system human cells in host mice; conditions: ip administration, 0.5 to 10 mg per kg per day for four days
Procedure, shortened: as §1

[5] = tested on: MCF-7 (human breast cancer); experiment: In vivo hollow fiber assay, MCF-7; set-up: species or system human cells in host mice; conditions: MCF-7, ip administration, 0.5 to 10 mg per kg per day for four days
Procedure, shortened: as §1

[6] = Stability in solvents at room temperature; type: physicochemical; conditions: kept in CDCl3 or deuteriobenzene at room temperature; [2+2] addition

Sequence of NF-κB p65 (RelA) subunit (Q04206 whole entry, species assumed): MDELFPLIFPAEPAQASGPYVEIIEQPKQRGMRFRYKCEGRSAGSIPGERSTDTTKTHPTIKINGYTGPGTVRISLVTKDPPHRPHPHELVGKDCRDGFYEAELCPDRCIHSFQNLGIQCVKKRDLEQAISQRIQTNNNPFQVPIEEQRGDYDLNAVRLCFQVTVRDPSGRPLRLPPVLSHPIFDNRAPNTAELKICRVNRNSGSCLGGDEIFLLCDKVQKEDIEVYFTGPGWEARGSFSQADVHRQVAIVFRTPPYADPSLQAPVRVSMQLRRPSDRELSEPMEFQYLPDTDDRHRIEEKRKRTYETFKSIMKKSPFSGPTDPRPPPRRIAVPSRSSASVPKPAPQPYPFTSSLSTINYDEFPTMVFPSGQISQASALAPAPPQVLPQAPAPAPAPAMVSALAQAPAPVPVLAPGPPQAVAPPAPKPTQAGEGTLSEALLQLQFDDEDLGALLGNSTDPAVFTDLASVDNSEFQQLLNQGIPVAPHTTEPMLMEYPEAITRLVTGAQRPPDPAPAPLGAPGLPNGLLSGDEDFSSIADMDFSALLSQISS

Substance | NF-κB Inhibition ED50 (NF-κB p65 (RelA) subunit) [µM] | Cytotoxicity ED50 [1] [µM] | change of potency of the inhibitory effect on HT-29 cells relative to compound 3 ([1]; tiglate instead of methacrylate on C-8) | inhibition of proliferation in hollow fibers (HT-29 human cancer cells) | body weight loss [2] | in vivo antitumor activity [3] | inhibition of proliferation in hollow fibers [4] | inhibition of proliferation in hollow fibers [5] | stability in solvents [6]
2-epi-glaucolide E [Compound 5] | > 10 | 9.4 | – | – | – | – | – | – | –
2α,13-diacetoxy-4α-hydroxy-8α-methacryloyloxybourbonen-12,6α-olide [Compound 6] | 2.8 | – | – | – | – | – | – | – | –
8-desacyl-13-acetoxyrolandrolide-8-O-tiglate [Compound 4] | – | 1.5 | decreased around ten times | – | – | – | – | – | –
13-acetoxyrolandrolide [Compound 3] | 7.1 | 0.16 | – | no inhibition of proliferation was observed | up to 20% | weak | no inhibition of proliferation was observed | no inhibition of proliferation was observed | partially transformed to compound 6
